This note sets out measurements from PubChem BioAssay.

The source made the active and inactive calls.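 The calls were made as follows, unless noted: active = GFP response above 150% of the DMSO level; inconclusive = fewer than 70 events counted for a yeast strain; inactive = the rest.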

The nature of assay [1]: hit retest on RPL19A-GFP reporter strain – cell-based, S. cerevisiae, flow cytometry, cherry picks, mother/daughter gates, confirmation (AID 2270;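 active = GFP response below 50% of the DMSO control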). The note with it: 3 h, at 10 µM, stronger effect = lower value, 100 = same GFP as DMSO wells. In general terms: Flow cytometry measures light scatter and fluorescence of single cells or particles in a stream.
Assay [2] can be described thus: yeast TOR pathway reporter LAP4-GFP change – cell-based, cherry picks, flow cytometry, mother/daughter gates, confirmation (AID 2271;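 active = GFP response above 150% of the DMSO control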;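 also: ratio of sample to DMSO plate mean so 100% equals DMSO level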). The note with it: S. cerevisiae LAP4-GFP strain, 3 h, at 10 µM, stronger effect = higher value, 100 means same as DMSO control. An outline of the steps: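 System – GFP-fusion yeast strain · Amount – 0.2 OD600 cells · Buffer or medium – SC growth medium · Dosing – single test-compound dose, 10 µM final · Schedule – 3 h treatment at 30 °C with rotation · Detection – GFP by flow cytometry · Read-out – per-gate (all, mother, daughter) GFP response vs DMSO · Benchmarks – positive rapamycin (400 ng/mL), negative DMSO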

Assay [3] is described as follows: TOR pathway reporter MEP2-GFP, retest of hits – S. cerevisiae, flow cytometry GFP, cherry picks, confirmation (AID 2272;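 active = GFP response above 150% of the DMSO control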;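 also: ratio of well signal to plate DMSO mean so 100% equals DMSO level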). The note with it: S. cerevisiae MEP2-GFP strain, 3 h, at 10 µM, stronger effect = higher value.
Assay [4] is described as follows: yeast AGP1-GFP fluorescence change, single-dose – cell-based, flow cytometry, S. cerevisiae, cherry picks, confirmation (AID 2273).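 Also: median GFP channel fluorescence over the whole cell population gate.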 The note with it: S. cerevisiae AGP1-GFP strain, 3 h, at 10 µM.
Assay [5] is described as follows: TOR pathway CIT2 reporter hit retest – S. cerevisiae, GFP fusion, cherry picks, mother/daughter gates, confirmation (AID 2274). The note with it: S. cerevisiae CIT2-GFP strain, flow cytometry, 3 h, at 10 µM, stronger effect = higher value.
The mark [6] stands for this setting: measured here: daughter cell gate.
Where [7] appears, read: measured here: mother cell gate.
Where [8] appears, read: measured here: daughter cell gate response.
Where [9] appears, read: measured here: mother cell gate response.

`O=C(Nc1cccnc1)c1ccc(-c2ccc(Cl)cc2)o1`: the GFP response vs DMSO was 97.2% (inactive) in assay [1], 93.9% in assay [1] (setting [6]), 97.7% in assay [1] (setting [7]) and 97.8% (inactive) in assay [3]. Also, the GFP response relative to DMSO was 101% (inactive) in assay [2], 100% in assay [2] (setting [8]) and 103% in assay [2] (setting [9]). Also, the GFP response, % of DMSO is 94.1% (inactive) in assay [4], 100% (inactive) in assay [5], 98.1% in assay [5] (setting [6]) and 99.8% in assay [5] (setting [7]).
On to `CSc1nc(N2CCN(c3ccccc3Cl)CC2)c2ccccc2n1`, for which the GFP response vs DMSO is 96.2% (inactive) in assay [1], 96.7% in assay [1] (setting [6]), 95.2% in assay [1] (setting [7]) and 110% (inactive) in assay [3]. In addition, the GFP response relative to DMSO in assay [2] is 98.9% (inactive); in assay [2] (setting [8]) it was 101%; in assay [2] (setting [9]), 98.4%. The GFP response, % of DMSO in assay [4] is 102% (inactive); in assay [5] it was 97.2% (inactive); in assay [5] (setting [6]), 97.6%; in assay [5] (setting [7]), 97.1%.
With `COc1ccccc1C(=O)N1CCN(c2cccc(C(F)(F)F)c2)CC1`, the GFP response vs DMSO in assay [1] is 96.2% (inactive); in assay [1] (setting [6]), 97.3%; in assay [1] (setting [7]) it was 97.4%; in assay [3], 99.5% (inactive). Also, the GFP response relative to DMSO in assay [2] is 95.3% (inactive); in assay [2] (setting [8]), 96.5%; in assay [2] (setting [9]), 94.6%. Also, the GFP response, % of DMSO in assay [4] was 98.9% (inactive); in assay [5] it was 99.3% (inactive); in assay [5] (setting [6]) it was 100%; in assay [5] (setting [7]), 100%.
Take `O=S(=O)(c1ccc(Cl)cc1)c1ccccn1`: the GFP response vs DMSO in assay [1] was 96.2% (inactive); in assay [1] (setting [6]), 96.4%; in assay [1] (setting [7]), 95.8%; in assay [3], 101% (inactive). Further, the GFP response relative to DMSO in assay [2] is 94.1% (inactive); in assay [2] (setting [8]) it was 96%; in assay [2] (setting [9]), 93.4%. The GFP response, % of DMSO is 98.2% (inactive) in assay [4], 103% (inactive) in assay [5], 101% in assay [5] (setting [6]) and 105% in assay [5] (setting [7]).
As to `COc1ccc(C(=O)C2CCCN(C(=O)c3cccs3)C2)cc1F` (stereo not given), the GFP response vs DMSO in assay [1] was 102% (inactive); in assay [1] (setting [6]), 101%; in assay [1] (setting [7]), 101%; in assay [3], 99% (inactive). The GFP response relative to DMSO was 98.2% (inactive) in assay [2], 99.1% in assay [2] (setting [8]) and 98.4% in assay [2] (setting [9]). Further, the GFP response, % of DMSO was 103% (inactive) in assay [4], 100% (inactive) in assay [5], 103% in assay [5] (setting [6]) and 99.3% in assay [5] (setting [7]).
Turning to `COC(=O)c1cc(S(=O)(=O)Nc2nn(C)c3ccccc23)oc1C`, the GFP response vs DMSO in assay [1] is 97.2% (inactive); in assay [1] (setting [6]), 98.1%; in assay [1] (setting [7]), 97.1%; in assay [3], 100% (inactive). Besides, the GFP response relative to DMSO was 96.7% (inactive) in assay [2], 97.6% in assay [2] (setting [8]) and 94% in assay [2] (setting [9]). In addition, the GFP response, % of DMSO in assay [4] is 95% (inactive); in assay [5], 99.7% (inactive); in assay [5] (setting [6]), 101%; in assay [5] (setting [7]), 99.7%.
Regarding `O=C1C2C3C=CC(C4CC34)C2C(=O)N1/N=C/c1ccc([N+](=O)[O-])o1` (stereo not given), the GFP response vs DMSO in assay [1] was 101% (inactive); in assay [1] (setting [6]) it was 105%; in assay [1] (setting [7]), 95.8%; in assay [3] it was 106% (inactive). Further, the GFP response relative to DMSO in assay [2] is 129% (inactive); in assay [2] (setting [8]), 122%; in assay [2] (setting [9]) it was 120%. Besides, the GFP response, % of DMSO is 101% (inactive) in assay [4], 107% (inactive) in assay [5], 112% in assay [5] (setting [6]) and 100% in assay [5] (setting [7]).
Take `COc1ccc(C(=O)/C=C2/C(=O)Nc3ccccc32)cc1OC`: the GFP response vs DMSO was 98.2% (inactive) in assay [1], 98.8% in assay [1] (setting [6]), 99.3% in assay [1] (setting [7]) and 99.5% (inactive) in assay [3]. Moreover, the GFP response relative to DMSO is 97.7% (inactive) in assay [2], 96.5% in assay [2] (setting [8]) and 97.5% in assay [2] (setting [9]). In addition, the GFP response, % of DMSO in assay [4] was 97.5% (inactive); in assay [5], 95% (inactive); in assay [5] (setting [6]) it was 94.6%; in assay [5] (setting [7]), 93.3%.
Regarding `COc1ccc(OC)c(CNC(=O)CCC(=O)N2Cc3cccc(OC)c3Oc3ncccc32)c1`, the GFP response vs DMSO was 102% (inactive) in assay [1], 100% in assay [1] (setting [6]), 101% in assay [1] (setting [7]) and 105% (inactive) in assay [3]. In addition, the figures for the GFP response relative to DMSO in assay [2], in assay [2] (setting [8]) and in assay [2] (setting [9]) were 90.6% (inactive), 94.2% and 95.2%, respectively. Further, the GFP response, % of DMSO was 109% (inactive) in assay [4], 102% (inactive) in assay [5], 101% in assay [5] (setting [6]) and 103% in assay [5] (setting [7]).
As to `O=C(Nc1nc(-c2ccc(F)cc2)cs1)c1cnccn1`, the GFP response vs DMSO is 97.8% (inactive) in assay [1], 98.3% in assay [1] (setting [6]), 98.1% in assay [1] (setting [7]) and 110% (inactive) in assay [3]. For the same molecule, the GFP response relative to DMSO in assay [2] was 101% (inactive); in assay [2] (setting [8]), 97.9%; in assay [2] (setting [9]), 101%. The GFP response, % of DMSO was 96.2% (inactive) in assay [4], 105% (inactive) in assay [5], 98.3% in assay [5] (setting [6]) and 104% in assay [5] (setting [7]).
Take `Cc1ccc(N2C(=O)C3C4C=CC(CNC(=S)Nc5ccc(F)cc5)(O4)C3C2=O)cc1` (stereo not given): the GFP response vs DMSO in assay [1] is 98.4% (inactive); in assay [1] (setting [6]) it was 99.9%; in assay [1] (setting [7]), 97.5%; in assay [3] it was 108% (inactive). Besides, the GFP response relative to DMSO in assay [2] was 102% (inactive); in assay [2] (setting [8]) it was 103%; in assay [2] (setting [9]), 103%. Also, the GFP response, % of DMSO is 105% (inactive) in assay [4], 110% (inactive) in assay [5], 110% in assay [5] (setting [6]) and 110% in assay [5] (setting [7]).
On to `O=C(CSc1nnc(C2COc3ccccc3O2)o1)N1CCCC1` (stereo not given), for which the GFP response vs DMSO was 97.8% (inactive) in assay [1], 98.6% in assay [1] (setting [6]), 98.7% in assay [1] (setting [7]) and 98.8% (inactive) in assay [3]. In addition, the values for the GFP response relative to DMSO in assay [2], in assay [2] (setting [8]) and in assay [2] (setting [9]) were 94.9% (inactive), 98.2% and 95.1%, respectively. Moreover, the GFP response, % of DMSO in assay [4] was 103% (inactive); in assay [5], 112% (inactive); in assay [5] (setting [6]), 111%; in assay [5] (setting [7]), 112%.
`O=C(CS(=O)c1ccccc1[N+](=O)[O-])Oc1ccc(Br)cc1` (stereo not given): the GFP response vs DMSO in assay [1] is 101% (inactive); in assay [1] (setting [6]), 105%; in assay [1] (setting [7]), 96.5%; in assay [3] it was 101% (inactive). Further, the GFP response relative to DMSO in assay [2] is 168% (active); in assay [2] (setting [8]) it was 167%; in assay [2] (setting [9]), 164%. Moreover, the GFP response, % of DMSO in assay [4] is 107% (inactive); in assay [5] it was 98.6% (inactive); in assay [5] (setting [6]), 105%; in assay [5] (setting [7]) it was 91.5%.
For `Cc1c(Cc2ccccc2)c(NCCN(C)C)n2c(nc3ccccc32)c1C#N`, the GFP response vs DMSO in assay [1] was 116% (inactive); in assay [1] (setting [6]), 45.5%; in assay [1] (setting [7]), 99%; in assay [3], 187% (active). The GFP response relative to DMSO in assay [2] is 249% (active); in assay [2] (setting [8]), 167%; in assay [2] (setting [9]), 218%. Further, the GFP response, % of DMSO is 143% (inactive) in assay [4], 116% (inactive) in assay [5], 135% in assay [5] (setting [6]) and 92.8% in assay [5] (setting [7]).
Turning to `COC(=O)c1ccc(C(=O)NC(=S)Nc2ccc3nc(SC)sc3c2)cc1`, the GFP response vs DMSO is 97.8% (inactive) in assay [1], 97.6% in assay [1] (setting [6]), 98.3% in assay [1] (setting [7]) and 101% (inactive) in assay [3]. Further, the GFP response relative to DMSO was 90% (inactive) in assay [2], 90.4% in assay [2] (setting [8]) and 91% in assay [2] (setting [9]). The GFP response, % of DMSO was 102% (inactive) in assay [4], 103% (inactive) in assay [5], 93.7% in assay [5] (setting [6]) and 105% in assay [5] (setting [7]).
